SIAE primary – human SIAE inhibitors, primary screen, biochemical, fluorescence polarization, FP-Rh probe, 1536-well HTS | SIAE FP-Rh probe binding | Sialate O-acetylesterase (Homo sapiens), Q9HAT2 | 370,000 tested, 0.69% active | inhibition, % at 9.66 µM;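 active means inhibition above a cutoff: mean of compounds within the control limits plus 3 SD of those, cut at about 17% in these data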
mABHD4 FP – ABHD4 inhibitors, primary screen, biochemical, fluorescence polarization, mouse; inhibition, % at 8.92 µM; AID 720543, 2013; (Lyso)-N-acylphosphatidylethanolamine lipase (Mus musculus), Q8VD66; purified mABHD4, FP-Rh probe fluorescence polarization; 370,000 tested, 0.54% active;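 active means inhibition exceeding the mean over every tested compound plus 3 SD, cut at about 30% in these data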
Target sequence (Q8VD66 whole entry, looked up): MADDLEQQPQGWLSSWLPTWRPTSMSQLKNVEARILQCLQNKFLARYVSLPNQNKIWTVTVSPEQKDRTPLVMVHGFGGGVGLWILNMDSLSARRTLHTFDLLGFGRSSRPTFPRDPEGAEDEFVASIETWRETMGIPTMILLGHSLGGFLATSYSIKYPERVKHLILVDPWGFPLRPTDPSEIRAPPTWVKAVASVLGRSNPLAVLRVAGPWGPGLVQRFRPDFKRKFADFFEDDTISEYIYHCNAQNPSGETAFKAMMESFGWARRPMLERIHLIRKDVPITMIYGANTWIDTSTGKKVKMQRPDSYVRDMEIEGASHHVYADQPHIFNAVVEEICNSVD
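Assay system: mouse ABHD4 enzyme, wild type / Also added: fluorescent activity-based probe FP-Rh / Doses: single nominal dose of 8.92 µM, 0.89% DMSO final / Timing: 45 min compound pre-incubation plus 60 min probe step, 25 °C / Signal: FP readout, ex 525 nm / em 598 nm / Control set: S159A mutant/DMSO as 100%, compound-well median as 0%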
TCR CD3 inh – inhibitors of human TCR-CD3 interaction, primary screen, biochemical, fluorescence, TAMRA-labeled TCR probe; T-cell receptor (TCR); inhibition, % at 9.4 µM; 360,000 tested, 0.37% active; in the data active means inhibition above about 19%;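 further: recombinant mutant TCR 2C K166C tagged with TAMRA read by polarization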
PRMT1 inh – PRMT1 methyltransferase inhibitors, primary screen, biochemical, fluorescence polarization; recombinant PRMT1, activity-based probe fluorescence polarization; inhibition, % at 2.79 µM; Protein arginine N-methyltransferase 1 (Homo sapiens), Q99873; 370,000 tested, 1.3% active;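 active means inhibition above about 21% made by adding two undisclosed values, limit read from the data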
HTRA1 inh – HTRA1 serine protease inhibitors, primary screen, biochemical, fluorescence polarization, HTS; Q92743; recombinant HTRA1, FP-rhodamine activity-based probe; AID 504803, 2011; 340,000 tested, 0.5% active; inhibition, % at 5.96 µM; in the data active means inhibition above about 36%
SIAE inh conf – human SIAE inhibitors, retest, confirmation, biochemical, fluorescence polarization, FP-Rh probe, triplicate | shares compounds with SIAE primary | SIAE FP-Rh activity-based probe | inhibition, % at 9.66 µM | 2,300 tested, 13% active;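 active means mean inhibition of the replicates above the hit cutoff set in the primary screen, cut at about 17% in these data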;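 further: inhibitors lower polarization as more probe stays unbound to SIAE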
A number is an active result. Rows were chosen to be rich in hits. Some 2.6% of all compounds tested hit in one or more screens of this group.

`COc1cc2cc(C(c3nnnn3C3CCCC3)N3CCCCC3)c(=O)[nH]c2cc1OC` (stereo unspecified) gave SIAE primary inactive, mABHD4 FP inactive, TCR CD3 inh inactive, PRMT1 inh inactive and HTRA1 inh inactive.
`COC1CC(=O)C2OC(c3ccccc3)OCC2O1` (stereo unspecified) gave SIAE primary inactive, mABHD4 FP inactive, TCR CD3 inh inactive, PRMT1 inh inactive and HTRA1 inh inactive.
`CC(=O)c1ccc(NC(=S)NCCc2ccc(S(N)(=O)=O)cc2)cc1` gave SIAE primary inactive, mABHD4 FP inactive, TCR CD3 inh inactive, PRMT1 inh inactive and HTRA1 inh inactive.
Screening CC(C)C(=O)c1cn(CC(=O)O)c2ccccc12 returned SIAE primary 18.9, mABHD4 FP inactive, TCR CD3 inh inactive, PRMT1 inh inactive, HTRA1 inh inactive and SIAE inh conf inactive.
For CC(C)Nc1nnc(SCC(=O)Nc2ccc3c(c2)C(=O)c2ccccc2C3=O)s1 the results were SIAE primary 27, mABHD4 FP inactive, TCR CD3 inh inactive, PRMT1 inh inactive, HTRA1 inh inactive and SIAE inh conf inactive.
`NC(=O)CC(NC(=O)Cc1cccc2ccccc12)c1ccc(N2CCC(N3CCCC3)CC2)c([N+](=O)[O-])c1` (stereo unspecified) gave SIAE primary inactive, mABHD4 FP inactive, TCR CD3 inh inactive, PRMT1 inh inactive and HTRA1 inh inactive.
For CSc1nc(N)nc2c1ncn2CC(=O)NCc1ccc2[nH]ccc2c1 the results were SIAE primary inactive, mABHD4 FP inactive, TCR CD3 inh inactive, PRMT1 inh inactive and HTRA1 inh inactive.
CCN1CCN(CCC(=O)Nc2cc(OC)ccc2OC)CC1 was read as SIAE primary 19.8, mABHD4 FP inactive, TCR CD3 inh inactive, PRMT1 inh inactive, HTRA1 inh inactive and SIAE inh conf inactive.
Screening O=C1CCc2ccccc2N1Cc1ccccc1 returned SIAE primary 18, mABHD4 FP inactive, TCR CD3 inh inactive, PRMT1 inh inactive, HTRA1 inh inactive and SIAE inh conf inactive.
CC(C(=O)NCc1cccs1)n1cccc1 (stereo unspecified) was read as SIAE primary 20.2, mABHD4 FP inactive, TCR CD3 inh inactive, PRMT1 inh inactive, HTRA1 inh inactive and SIAE inh conf inactive.
`O=C(NCc1cccc(Cl)c1)c1ccc(N2CC3CC(C2)c2cccc(=O)n2C3)c(NC(=O)c2cccnc2)c1` (stereo unspecified) gave SIAE primary inactive, mABHD4 FP inactive, TCR CD3 inh inactive, PRMT1 inh inactive and HTRA1 inh inactive.
For COc1ccc(NC(=O)c2cc3c(Cl)nc4ccccc4c3s2)cc1OC the results were SIAE primary 25.6, mABHD4 FP inactive, TCR CD3 inh inactive, PRMT1 inh inactive, HTRA1 inh inactive and SIAE inh conf inactive.
For O=C(COC(=O)COc1ccccc1)NC1CCS(=O)(=O)C1 (stereo unspecified) the results were SIAE primary inactive, mABHD4 FP inactive, TCR CD3 inh inactive, PRMT1 inh inactive and HTRA1 inh inactive.
Screening CCOC(=O)N1CCN(C(=O)C[C@H]2C[C@@]3(C(=O)OC)C(=C[C@H](C(C)(C)C)O[C@@H]3C)N(Cc3ccc4c(c3)OCO4)C2=O)CC1 returned SIAE primary inactive, mABHD4 FP inactive, TCR CD3 inh inactive and PRMT1 inh inactive.
For O=C(COc1ccc(Cl)cc1Cl)N1CCCCCC1 the results were SIAE primary 18, mABHD4 FP inactive, TCR CD3 inh inactive, PRMT1 inh inactive, HTRA1 inh inactive and SIAE inh conf inactive.
Screening CNC(=S)N/N=C/c1cn(Cc2ccc(F)cc2)c2ccccc12 returned SIAE primary 18.8, mABHD4 FP inactive, TCR CD3 inh inactive, PRMT1 inh inactive, HTRA1 inh inactive and SIAE inh conf inactive.
CCN1CCN(Cc2ccc(NC(=O)c3ccc(C)c(NC(=O)c4nccn4C)c3)cc2C(F)(F)F)CC1 was read as SIAE primary inactive, mABHD4 FP inactive, TCR CD3 inh inactive, PRMT1 inh inactive and HTRA1 inh inactive.
COc1ccc(C(=O)Nc2cc(OC)c(NC(=O)Nc3ccccc3)cc2OC)cc1 was read as SIAE primary 23, mABHD4 FP inactive, TCR CD3 inh inactive, PRMT1 inh inactive, HTRA1 inh inactive and SIAE inh conf inactive.
For Cc1cc(O)ccc1C1(c2ccc(O)cc2C)OC(=O)c2ccccc21 the results were SIAE primary inactive, mABHD4 FP inactive, TCR CD3 inh inactive, PRMT1 inh inactive and HTRA1 inh inactive.
For N#Cc1ccc(/C=C2\CC3(OC(=O)C4CCCC4)CCCN2C3)cc1 (stereo unspecified) the results were SIAE primary 23, mABHD4 FP inactive, PRMT1 inh inactive and SIAE inh conf inactive.
For C/C(=N\NC(=O)c1cc2ccccc2cc1O)c1cccs1 the results were SIAE primary 28, mABHD4 FP inactive, TCR CD3 inh inactive, PRMT1 inh inactive, HTRA1 inh inactive and SIAE inh conf inactive.
Screening NC(=O)c1ncn([C@@H]2O[C@H](C(=O)N3CCCN(Cc4ccccc4F)CC3)[C@@H](O)[C@H]2O)n1 returned SIAE primary 80, mABHD4 FP inactive, TCR CD3 inh inactive, PRMT1 inh inactive and SIAE inh conf 88.
Screening COc1ccccc1NC(=O)CCc1nc2ccccc2s1 returned SIAE primary inactive, mABHD4 FP inactive, TCR CD3 inh inactive, PRMT1 inh inactive and HTRA1 inh inactive.
`COc1ccccc1N1CCN(C2CCCN(Cc3cccc(O)c3)C2)CC1` (stereo unspecified) gave SIAE primary 17.5, mABHD4 FP inactive, TCR CD3 inh inactive, PRMT1 inh inactive, HTRA1 inh inactive and SIAE inh conf inactive.
For CSc1ccc(-c2cnc(N3CCC(C(N)=O)CC3)s2)cc1 the results were SIAE primary inactive, mABHD4 FP inactive and PRMT1 inh inactive.
COc1cc(C(=O)Nc2ccc(N3CCN(C(=O)c4ccc(C)cc4)CC3)cc2)cc(OC)c1OC was read as SIAE primary 21, mABHD4 FP inactive, TCR CD3 inh inactive, PRMT1 inh inactive, HTRA1 inh inactive and SIAE inh conf inactive.
COc1cccc(-c2noc(C(C)n3nc(C)c([N+](=O)[O-])c3C)n2)c1 (stereo unspecified) was read as SIAE primary 34, mABHD4 FP inactive, TCR CD3 inh inactive, PRMT1 inh inactive, HTRA1 inh inactive and SIAE inh conf inactive.
O=C(COC(=O)/C=C/c1cccs1)Nc1nc(-c2cccc(Br)c2)cs1 was read as SIAE primary 30.4, mABHD4 FP inactive, TCR CD3 inh inactive, PRMT1 inh inactive, HTRA1 inh inactive and SIAE inh conf inactive.
CC(=O)c1ccc(OCC(=O)NC(=O)NC2CCCC2)cc1 was read as SIAE primary 18, mABHD4 FP inactive, TCR CD3 inh inactive, PRMT1 inh inactive, HTRA1 inh inactive and SIAE inh conf inactive.
O=C(NC(=S)NNC(=O)c1cccs1)c1ccco1 was read as SIAE primary 19, mABHD4 FP inactive, TCR CD3 inh inactive, PRMT1 inh inactive, HTRA1 inh inactive and SIAE inh conf inactive.

Screening data deposited in PubChem by The Scripps Research Institute Molecular Screening Center.
